ChEMBL document CHEMBL1914430, “Synthesis of some new 1,3,5-trisubstituted pyrazolines bearing benzene sulfonamide as anticancer and anti-inflammatory agents” (Bioorg Med Chem Lett, 2011)

Legend:
Rattus norvegicus [1] = assay: Antiinflammatory activity in Wistar rat assessed as inhibition of carrageenan-induced hind paw edema at 20 mg/kg, po administered 30 mins before carrageenan challenge measured after 3 hrs by plethysmometer; type: functional
Outline: (§1)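 Wistar rats of either sex, 150–175 g, fasted 16 h, n = 6 per group. Compound given orally at 20 mg/kg as a suspension in 1% CMC in water (10 mL/kg); controls got vehicle only. After 30 min, 0.1 mL of 1% carrageenan in saline was injected subplantar into the left hind paw. Paw volume was measured by plethysmometer at 0, 3 and 5 h. Inhibition = (1 − Vt/Vc) × 100, reported as mean ± SEM.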

Rattus norvegicus [2] = assay: Antiinflammatory activity in Wistar rat assessed as inhibition of carrageenan-induced hind paw edema at 20 mg/kg, po administered 30 mins before carrageenan challenge measured after 5 hrs by plethysmometer; type: functional; outline: as §1

| Compound | inhibition in vivo at 20 mg/kg (Rattus norvegicus [1]) [%] | inhibition in vivo at 20 mg/kg (Rattus norvegicus [2]) [%] |
| --- | --- | --- |
| Cc1ccc(-c2cc(C(F)(F)F)nn2-c2ccc(S(N)(=O)=O)cc2)cc1 [CELECOXIB] | 82.6 | 85.7 |
| Cc1cc(O)c(C2=NN(c3ccc(S(N)(=O)=O)cc3)C(c3ccc(Cl)cc3)C2)cc1Cl (centres undefined) | 65.8 | 71.4 |
